Measurements from PubChem BioAssay AID1216 (Sanford-Burnham Center for Chemical Genomics, 2008).
Hit rate of the full screen: of about 190,000 compounds, about 660 (0.35%) were called active. Only a selection was taken, and actives are over-represented in it overall. A number with no mark means an inactive call.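 The calls were made as follows: active = activation factor of 2 or more at 20 µM; inactive = the rest.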

The molecules below were run against Mannose-6-phosphate isomerase (Homo sapiens) (UniProt P34949) (assay: human PMI activators, high substrate, primary screen, biochemical, fluorescence intensity, near-saturating mannose 6-phosphate (AID 1216)). Conditions: coupled PMI enzyme assay, resazurin fluorescence, 20 min; at 20 µM; hits give high values; 1 = untreated enzyme, 0 = substrate-free blank.
Sequence of Mannose-6-phosphate isomerase (Homo sapiens) (P34949 whole entry, looked up): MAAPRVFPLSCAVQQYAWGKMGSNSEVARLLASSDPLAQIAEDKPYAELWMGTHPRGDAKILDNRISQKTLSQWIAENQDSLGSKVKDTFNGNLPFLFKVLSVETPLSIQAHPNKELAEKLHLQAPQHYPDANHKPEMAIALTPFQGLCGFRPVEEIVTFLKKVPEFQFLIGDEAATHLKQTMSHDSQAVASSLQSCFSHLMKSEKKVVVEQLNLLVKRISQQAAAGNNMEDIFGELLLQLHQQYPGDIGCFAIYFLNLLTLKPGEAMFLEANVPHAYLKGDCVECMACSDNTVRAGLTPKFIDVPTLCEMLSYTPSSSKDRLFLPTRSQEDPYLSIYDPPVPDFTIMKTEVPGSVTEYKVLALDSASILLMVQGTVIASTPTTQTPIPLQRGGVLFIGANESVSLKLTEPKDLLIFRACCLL
Summary of the method: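 Material: human phosphomannose isomerase with PGI, G6PDH, diaphorase coupling enzymes. Quantity: 15 ng/mL PMI. Medium: HEPES pH 7.4 buffer with MgCl2 and Tween-20. Reagent: Near-saturating mannose-6-phosphate, 1.0 mM. Compound: 20 µM single dose. Times: enzyme reaction with compound 20 min at room temperature. Detection: resorufin fluorescence at Ex 544/Em 590 nm.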
For `COc1cccc(CN2CCNC(=O)C2CC(=O)N(C)CCc2ccccn2)c1` (configuration not stated), the activation factor was 0.7. Molecule `COc1ccccc1NC(=S)N1CCN(C(c2ccccc2)c2ccccc2)CC1` has an activation factor of 1. Molecule `CC1CCN(C(=O)c2ccc(S(=O)(=O)Cc3cc(F)ccc3F)c([N+](=O)[O-])c2)CC1` has an activation factor of 0.8. For `CCOC(=O)c1[nH]ncc1CN1CCCC(C(=O)c2ccc(OC)cc2C)C1` (configuration not stated), the activation factor was 1.1. With `O=C(CN1CCN(CC(=O)Nc2ccc3c(c2)OCO3)CC1)Nc1ccc(F)cc1` the activation factor was 1. With `Cc1ccc(Cl)cc1NC(=O)c1ccccn1` the activation factor was 1. For `Cc1c(-c2cccc(Cl)c2)nc2ccccc2c1C(=O)OCC(=O)N(C)C1CCS(=O)(=O)C1` (configuration not stated), the activation factor was 1. `O=C(COc1ccc(-c2ccccc2)cc1)NN=C1CCCC1` showed an activation factor of 1. Work on `COc1ccccc1N(CC(=O)Nc1ccc(C(F)(F)F)cc1)S(C)(=O)=O` yielded an activation factor of 1.1. Work on `CCN(CC)S(=O)(=O)c1cc([N+](=O)[O-])ccc1N=Nc1c(O)n(C)c2ccccc12` yielded an activation factor of 1.1. `CC(CC(=O)Nc1ccccc1)n1ccnc1` (configuration not stated) was tested, and the activation factor was 1. For `CC(NC(=O)C(=O)N/N=C/c1ccc(Cl)cc1)c1ccccc1` (configuration not stated), the activation factor was 1.1. `Cc1ccc(S(=O)(=O)CCC(=O)OCc2ccccc2)cc1` was tested, and the activation factor was 1. Molecule `COc1ccccc1N(C)S(=O)(=O)c1ccc(Cl)c(C(=O)N2CCC(C(N)=O)CC2)c1` has an activation factor of 1.1. Work on `COc1ccccc1NC(=O)C1=C(C)Nc2nc3ccccc3n2C1c1cccs1` (configuration not stated) yielded an activation factor of 1. With `COc1cc(/C=C(/NC(=O)c2ccc(Cl)cc2Cl)C(=O)O)cc(OC)c1OC` the activation factor was 1. `COc1ccc2c(-c3ccccc3)cc(SCC(=O)N(C)C3CCS(=O)(=O)C3)nc2c1` (configuration not stated) gave an activation factor of 1.3. With `OCC1(Cc2ccccc2C(F)(F)F)CCN(Cc2cccc3cnccc23)CC1` the activation factor was 0.9. With `COc1ccc(Br)cc1/C=N/Nc1ccc(Cl)c(C(=O)O)c1` the activation factor was 2.6 (active). Molecule `C/C(=N\NC(=S)NCc1ccccc1)C1CCCCC1` has an activation factor of 1.2. `O=C(c1cn(-c2ccccc2)nc1-c1cc2ccccc2oc1=O)N1CCOCC1` showed an activation factor of 1. With `CCN(CC)CCN1C(=O)C(=O)/C(=C(/O)c2cnn(-c3ccccc3)c2C)C1c1cccs1` (configuration not stated) the activation factor was 2 (active). `COc1ccc(Cc2nnc(SC)[nH]c2=O)cc1` was tested, and the activation factor was 2 (active). With `O=C(NCc1ccccc1Cl)C1CCC(CNc2c(N3CCCCC3)c(=O)c2=O)CC1` (configuration not stated) the activation factor was 1. Work on `CSc1nc(O)c(Cc2ccccc2)c(=O)[nH]1` yielded an activation factor of 1. For `COc1ccc(CNC2CCCCC2)cc1`, the activation factor was 1. In the case of `CCOC(=O)N1CCC(=NNC(N)=O)CC1`, the activation factor is reported as 1. Work on `O=C(COC(=O)c1ccc(F)cc1)Nc1nc2ccc([N+](=O)[O-])cc2s1` yielded an activation factor of 1. For `S=c1[nH]nc(NCCc2ccccc2)s1`, the activation factor was 2.1 (active). With `Cc1cccc(C)c1NC(=O)CNC(=O)Cc1ccc(Br)cc1` the activation factor was 1. Work on `O=C(NCc1ccccc1Cl)C1CCCO1` (configuration not stated) yielded an activation factor of 1. With `CN1CCN(S(=O)(=O)c2cccc(C(=O)O)c2)CC1` the activation factor was 1.1. `O=C1CC(NNc2ccccc2)C(=O)N1c1cccc(Cl)c1` (configuration not stated) was tested, and the activation factor was 2 (active). Molecule `CCn1cc(-c2cc(C(=O)O)on2)c(C)n1` has an activation factor of 1.2. `CN(C)CCCSc1ccccc1NC(=O)/C=C/c1ccccc1` showed an activation factor of 1. With `COC(=O)C(=Nc1ccccc1)/C(C(=O)C(=O)N(C)c1ccccc1)=C(\O)c1ccc(Cl)cc1` the activation factor was 0.8. With `COc1ccc(-n2nc(C(=O)Nc3cc(OC)c(OC)c(OC)c3)c3ccccc3c2=O)c(OC)c1` the activation factor was 0.9. `CCc1cccc(CC)c1NC(=S)NCc1ccc2[nH]c(C)cc2c1` was tested, and the activation factor was 0.9. With `COc1ccc(-c2c3c(=O)n(C)c(=O)n(C)c3cn2NC(C)=O)cc1` the activation factor was 2 (active). `COc1ccc(/C=C/C(=O)c2ccc(OC)cc2O)cc1` showed an activation factor of 0.9. `Cc1ccc(NC(=O)NC(=O)N(C2CCCCC2)S(=O)(=O)c2ccccc2)cc1` showed an activation factor of 0.9. Work on `Cc1ccc(-c2nn(-c3cccc(F)c3)cc2CNCCc2ccncc2)o1` yielded an activation factor of 1. In the case of `COc1ccc(C2CC(c3cccs3)=NN2c2ccc(F)cc2)cc1OC` (configuration not stated), the activation factor is reported as 2.2 (active). Molecule `OCCC#Cc1ccc(CN2CCN(Cc3ccsc3)C(CCO)C2)cc1` (configuration not stated) has an activation factor of 1. `CC(C)(C)C(=O)c1cnc(Nc2ccccc2)s1` gave an activation factor of 1. For `COc1ccc(C(=O)Nc2ccc(F)cc2F)cc1`, the activation factor was 2 (active). With `COCCCNC(=S)NC(=O)c1ccc([N+](=O)[O-])cc1` the activation factor was 0.9. Work on `Cc1cc(C(=O)N/N=C/c2ccc(N3CCOCC3)cc2)c(C)o1` yielded an activation factor of 1.1. `CCN(CC)CCN1C(=O)C(=O)/C(=C(/O)c2ccc(OC)c(OC)c2)C1c1ccccn1` (configuration not stated) gave an activation factor of 1.2. Work on `CCN(C(=O)COC(=O)c1cc(NS(=O)(=O)c2ccc(Cl)c([N+](=O)[O-])c2)ccc1O)C1CCCCC1` yielded an activation factor of 0.9. `NS(=O)(=O)c1cccc(NC(=O)CN2CCCc3ccccc32)c1` was tested, and the activation factor was 1.1. Work on `C=CCNC(=O)c1ccccc1NC(=O)c1ccc(Cl)c(S(=O)(=O)Nc2cccc(C)c2C)c1` yielded an activation factor of 1.
